Experimental data reported in ChEMBL document CHEMBL3779865, “Discovery of Benzo[cd]indol-2(1H)-ones as Potent and Specific BET Bromodomain Inhibitors: Structure-Based Virtual Screening, Optimization, and Biological Evaluation” (J Med Chem, 2016).

Columns and labels:
[1] = test system: MV4-11; test: Antiproliferative activity against human MV4-11 cells after 72 hrs by CCK8 assay; format: functional, cell-based
[2] = Antiproliferative activity against human HL60 cells after 72 hrs by CCK8 assay; format: functional, cell-based, HL-60
[3] = test system: HT-29; test: Antiproliferative activity against human HT-29 cells after 72 hrs by CCK8 assay; format: functional, cell-based
[4] = target: T1, Bromodomain-containing protein 1 (Homo sapiens) (UniProt O95696); test: Binding affinity to human His6-tagged BRD1 (E556 to A688 residues) expressed in Escherichia coli BL21(DE3) cells at 200 uM incubated for 30 mins by SYPRO orange staining based fluorescence thermal shift assay
T1 sequence (whole entry): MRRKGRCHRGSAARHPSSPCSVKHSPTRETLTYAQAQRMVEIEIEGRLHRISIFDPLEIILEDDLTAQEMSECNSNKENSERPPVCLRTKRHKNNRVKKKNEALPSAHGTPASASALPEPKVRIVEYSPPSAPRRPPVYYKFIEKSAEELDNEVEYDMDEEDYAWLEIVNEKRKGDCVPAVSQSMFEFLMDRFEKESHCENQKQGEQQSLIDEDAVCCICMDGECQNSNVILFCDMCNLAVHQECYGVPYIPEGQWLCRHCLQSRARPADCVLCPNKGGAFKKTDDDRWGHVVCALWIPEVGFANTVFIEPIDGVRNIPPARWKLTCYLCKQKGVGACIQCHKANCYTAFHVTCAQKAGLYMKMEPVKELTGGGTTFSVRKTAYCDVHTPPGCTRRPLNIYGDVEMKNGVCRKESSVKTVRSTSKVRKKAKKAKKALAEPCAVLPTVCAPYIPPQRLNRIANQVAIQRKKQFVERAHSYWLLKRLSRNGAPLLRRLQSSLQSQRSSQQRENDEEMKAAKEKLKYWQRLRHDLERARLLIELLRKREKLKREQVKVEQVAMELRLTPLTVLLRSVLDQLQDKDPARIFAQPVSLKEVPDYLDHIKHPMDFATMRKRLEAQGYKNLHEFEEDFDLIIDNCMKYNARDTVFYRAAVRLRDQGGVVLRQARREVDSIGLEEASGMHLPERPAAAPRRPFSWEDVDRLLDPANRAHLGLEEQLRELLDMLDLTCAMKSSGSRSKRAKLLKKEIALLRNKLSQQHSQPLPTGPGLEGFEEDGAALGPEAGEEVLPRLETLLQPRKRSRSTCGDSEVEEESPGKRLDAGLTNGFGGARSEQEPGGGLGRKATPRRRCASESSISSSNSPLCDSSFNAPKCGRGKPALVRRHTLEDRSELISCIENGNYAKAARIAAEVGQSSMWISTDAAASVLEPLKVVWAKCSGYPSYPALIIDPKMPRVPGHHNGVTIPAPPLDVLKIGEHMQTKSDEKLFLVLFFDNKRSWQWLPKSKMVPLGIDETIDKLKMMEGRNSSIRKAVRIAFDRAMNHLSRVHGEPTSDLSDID
Outline: (§1)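 His6-tagged bromodomain constructs expressed in E. coli BL21(DE3) (grown at 25 °C to OD600 ~1.0, induced with 0.1 mM IPTG at 16 °C for 16 h). Purified by Ni affinity then gel filtration. Final 10 μM protein and 200 μM compound in 10 mM HEPES pH 7.5, 150 mM NaCl, DMSO ≤1%. SYPRO Orange 1:1000, 30 min on ice. Melt 30–75 °C at 0.3 °C/min. Triplicates. Tm from Boltzmann fit; ΔTm = Tm with minus without compound.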

[5] = target: Bromodomain-containing protein 3 (Homo sapiens) (UniProt Q15059); test: Binding affinity to human His6-tagged BRD3 bromodomain 1 (P24 to E144 residues) expressed in Escherichia coli BL21(DE3) cells at 200 uM incubated for 30 mins by SYPRO orange staining based fluorescence thermal shift assay; outline: as §1
[6] = target: Histone acetyltransferase p300 (Homo sapiens) (UniProt Q09472); test: Binding affinity to human His6-tagged EP300 (A1040 to G1161 residues) expressed in Escherichia coli BL21(DE3) cells at 200 uM incubated for 30 mins by SYPRO orange staining based fluorescence thermal shift assay; outline: as §1
[7] = target: T2, Bromodomain-containing protein 4 (Homo sapiens, UniProt O60885); test: Binding affinity to human His6-tagged BRD4 bromodomain 1 (N44 to E168 residues) expressed in Escherichia coli BL21(DE3) cells by isothermal titration calorimetry
[8] = target: Bromodomain testis-specific protein (Homo sapiens) (UniProt Q58F21); test: Binding affinity to human His6-tagged BRDT bromodomain 1 (N21 to E137 residues) expressed in Escherichia coli BL21(DE3) cells at 200 uM incubated for 30 mins by SYPRO orange staining based fluorescence thermal shift assay; outline: as §1
[9] = target: Bromodomain-containing protein 2 (Homo sapiens) (UniProt P25440); test: Binding affinity to human His6-tagged BRD2 bromodomain 1 (K77 to N194 residues) expressed in Escherichia coli BL21(DE3) cells at 200 uM incubated for 30 mins by SYPRO orange staining based fluorescence thermal shift assay; outline: as §1
[10] = target: CREB-binding protein (Homo sapiens) (UniProt Q92793); test: Binding affinity to human His6-tagged CREBBP (R1081 to G1197 residues) expressed in Escherichia coli BL21(DE3) cells at 200 uM incubated for 30 mins by SYPRO orange staining based fluorescence thermal shift assay; outline: as §1
[11] = target: T3, Bromodomain-containing protein 9 (Homo sapiens) (UniProt Q9H8M2); test: Binding affinity to human His6-tagged BRD9 (L14 to Q134 residues) expressed in Escherichia coli BL21(DE3) cells at 200 uM incubated for 30 mins by SYPRO orange staining based fluorescence thermal shift assay; outline: as §1
T3 sequence (whole entry): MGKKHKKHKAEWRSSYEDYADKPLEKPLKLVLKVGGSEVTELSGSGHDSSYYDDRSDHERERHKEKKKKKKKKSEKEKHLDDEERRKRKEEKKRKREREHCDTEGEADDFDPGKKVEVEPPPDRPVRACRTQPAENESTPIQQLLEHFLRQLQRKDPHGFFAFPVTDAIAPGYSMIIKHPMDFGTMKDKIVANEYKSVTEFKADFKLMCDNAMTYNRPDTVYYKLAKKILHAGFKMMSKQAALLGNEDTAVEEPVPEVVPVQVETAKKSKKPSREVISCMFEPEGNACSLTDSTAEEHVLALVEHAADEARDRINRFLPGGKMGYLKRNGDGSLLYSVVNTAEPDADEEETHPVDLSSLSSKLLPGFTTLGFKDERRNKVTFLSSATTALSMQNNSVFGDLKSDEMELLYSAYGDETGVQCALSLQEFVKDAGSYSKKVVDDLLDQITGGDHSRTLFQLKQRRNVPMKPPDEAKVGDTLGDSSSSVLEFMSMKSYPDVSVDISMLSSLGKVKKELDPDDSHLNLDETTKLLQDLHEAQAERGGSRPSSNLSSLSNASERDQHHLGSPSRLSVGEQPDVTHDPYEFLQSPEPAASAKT

[12] = target: Histone acetyltransferase KAT2B (Homo sapiens) (UniProt Q92831); test: Binding affinity to human His6-tagged PCAF (G715 to D831 residues) expressed in Escherichia coli BL21(DE3) cells at 200 uM incubated for 30 mins by SYPRO orange staining based fluorescence thermal shift assay; outline: as §1
[13] = target: Histone-lysine N-methyltransferase ASH1L (Homo sapiens) (UniProt Q9NR48); test: Binding affinity to human His6-tagged ASH1L (E2433 to E2564 residues) expressed in Escherichia coli BL21(DE3) cells at 200 uM incubated for 30 mins by SYPRO orange staining based fluorescence thermal shift assay; outline: as §1
[14] = target: Bromodomain adjacent to zinc finger domain protein 2B (Homo sapiens) (UniProt Q9UIF8); test: Binding affinity to human His6-tagged BAZ2B (S1858 to S1972 residues) expressed in Escherichia coli BL21(DE3) cells at 200 uM incubated for 30 mins by SYPRO orange staining based fluorescence thermal shift assay; outline: as §1
[15] = target: Transcription initiation factor TFIID subunit 1 (Homo sapiens) (UniProt P21675); test: Binding affinity to human His6-tagged TAF1 bromodomain 1 (R1377 to D1503 residues) expressed in Escherichia coli BL21(DE3) cells at 200 uM incubated for 30 mins by SYPRO orange staining based fluorescence thermal shift assay; outline: as §1
[16] = target: T2, Bromodomain-containing protein 4
[17] = target: T2, Bromodomain-containing protein 4; test: Inhibition of human His6-tagged BRD4 bromodomain 1 (N44 to E168 residues) expressed in Escherichia coli BL21(DE3) cells using biotin-H4KAc4 as substrate incubated for 2 hrs by alphascreen assay
[18] = Homo sapiens, MV4-11, 72 h, read-out: IC50
[19] = Homo sapiens, HL-60, 72 h, read-out: IC50
[20] = Homo sapiens, HT-29, 72 h, read-out: IC50

Sequence of CREB-binding protein (Homo sapiens) (Q92793 2-2442 limits assumed): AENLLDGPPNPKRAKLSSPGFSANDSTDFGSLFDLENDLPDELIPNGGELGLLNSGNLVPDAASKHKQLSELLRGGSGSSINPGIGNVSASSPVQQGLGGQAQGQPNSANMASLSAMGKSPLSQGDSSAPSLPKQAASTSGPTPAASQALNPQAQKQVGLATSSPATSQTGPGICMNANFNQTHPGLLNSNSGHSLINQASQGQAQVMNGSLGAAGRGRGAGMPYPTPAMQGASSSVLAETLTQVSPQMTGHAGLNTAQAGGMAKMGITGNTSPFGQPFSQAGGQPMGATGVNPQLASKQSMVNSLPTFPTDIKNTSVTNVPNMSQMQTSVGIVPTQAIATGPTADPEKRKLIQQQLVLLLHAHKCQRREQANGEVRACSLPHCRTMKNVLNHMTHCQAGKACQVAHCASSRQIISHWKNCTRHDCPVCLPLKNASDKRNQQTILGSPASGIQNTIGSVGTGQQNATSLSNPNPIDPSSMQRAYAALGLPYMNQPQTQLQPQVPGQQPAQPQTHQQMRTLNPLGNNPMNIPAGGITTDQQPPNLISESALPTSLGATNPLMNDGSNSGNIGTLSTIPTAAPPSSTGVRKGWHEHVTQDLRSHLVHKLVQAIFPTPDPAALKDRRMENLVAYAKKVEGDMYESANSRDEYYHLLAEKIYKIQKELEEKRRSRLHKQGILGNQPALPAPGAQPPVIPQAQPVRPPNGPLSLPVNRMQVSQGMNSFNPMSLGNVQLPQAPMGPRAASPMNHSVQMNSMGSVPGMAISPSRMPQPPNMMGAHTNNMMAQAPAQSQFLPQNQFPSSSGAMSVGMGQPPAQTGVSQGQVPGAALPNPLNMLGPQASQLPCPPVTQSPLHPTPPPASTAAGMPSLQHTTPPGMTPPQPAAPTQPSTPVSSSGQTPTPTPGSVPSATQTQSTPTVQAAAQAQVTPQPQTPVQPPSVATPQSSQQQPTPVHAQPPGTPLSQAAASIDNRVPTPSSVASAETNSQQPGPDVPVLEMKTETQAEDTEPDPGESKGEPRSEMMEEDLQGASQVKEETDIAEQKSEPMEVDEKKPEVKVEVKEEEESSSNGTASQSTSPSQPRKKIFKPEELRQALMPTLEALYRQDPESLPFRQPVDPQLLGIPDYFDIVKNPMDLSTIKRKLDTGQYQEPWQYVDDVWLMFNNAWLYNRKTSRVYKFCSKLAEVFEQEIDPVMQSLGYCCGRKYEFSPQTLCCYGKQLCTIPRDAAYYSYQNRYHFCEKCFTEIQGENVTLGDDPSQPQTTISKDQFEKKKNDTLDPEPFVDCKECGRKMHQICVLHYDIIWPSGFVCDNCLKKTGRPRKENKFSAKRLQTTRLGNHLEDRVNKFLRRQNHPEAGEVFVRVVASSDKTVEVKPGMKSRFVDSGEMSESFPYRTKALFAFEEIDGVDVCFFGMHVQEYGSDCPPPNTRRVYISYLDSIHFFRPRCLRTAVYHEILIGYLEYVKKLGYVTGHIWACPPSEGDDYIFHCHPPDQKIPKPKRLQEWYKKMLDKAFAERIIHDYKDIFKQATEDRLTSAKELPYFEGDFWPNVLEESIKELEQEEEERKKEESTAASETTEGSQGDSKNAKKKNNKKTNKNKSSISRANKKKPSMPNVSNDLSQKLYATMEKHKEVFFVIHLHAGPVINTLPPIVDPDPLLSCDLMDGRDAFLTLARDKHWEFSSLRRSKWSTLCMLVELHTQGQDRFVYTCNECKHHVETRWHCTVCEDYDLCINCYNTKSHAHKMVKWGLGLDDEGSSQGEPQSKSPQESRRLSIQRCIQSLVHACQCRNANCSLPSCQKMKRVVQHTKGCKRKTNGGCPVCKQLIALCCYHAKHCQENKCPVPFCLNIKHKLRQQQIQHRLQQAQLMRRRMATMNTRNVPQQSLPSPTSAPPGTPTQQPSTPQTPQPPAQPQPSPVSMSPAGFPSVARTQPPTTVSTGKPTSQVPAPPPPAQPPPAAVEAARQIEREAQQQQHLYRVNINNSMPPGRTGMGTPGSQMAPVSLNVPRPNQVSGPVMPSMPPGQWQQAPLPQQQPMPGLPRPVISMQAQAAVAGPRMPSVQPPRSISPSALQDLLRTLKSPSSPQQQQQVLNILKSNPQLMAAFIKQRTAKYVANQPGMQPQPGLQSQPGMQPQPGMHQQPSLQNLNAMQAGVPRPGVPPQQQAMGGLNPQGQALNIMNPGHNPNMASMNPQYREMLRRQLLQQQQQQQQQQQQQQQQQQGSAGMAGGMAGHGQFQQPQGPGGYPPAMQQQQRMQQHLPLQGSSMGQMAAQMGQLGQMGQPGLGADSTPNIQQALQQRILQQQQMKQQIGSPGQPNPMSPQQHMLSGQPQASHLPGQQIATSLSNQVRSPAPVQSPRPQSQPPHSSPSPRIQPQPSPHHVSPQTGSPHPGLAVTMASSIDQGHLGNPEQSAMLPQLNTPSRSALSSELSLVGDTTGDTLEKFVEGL
Sequence of Bromodomain adjacent to zinc finger domain protein 2B (Homo sapiens) (Q9UIF8 whole entry, the tested form may be a part): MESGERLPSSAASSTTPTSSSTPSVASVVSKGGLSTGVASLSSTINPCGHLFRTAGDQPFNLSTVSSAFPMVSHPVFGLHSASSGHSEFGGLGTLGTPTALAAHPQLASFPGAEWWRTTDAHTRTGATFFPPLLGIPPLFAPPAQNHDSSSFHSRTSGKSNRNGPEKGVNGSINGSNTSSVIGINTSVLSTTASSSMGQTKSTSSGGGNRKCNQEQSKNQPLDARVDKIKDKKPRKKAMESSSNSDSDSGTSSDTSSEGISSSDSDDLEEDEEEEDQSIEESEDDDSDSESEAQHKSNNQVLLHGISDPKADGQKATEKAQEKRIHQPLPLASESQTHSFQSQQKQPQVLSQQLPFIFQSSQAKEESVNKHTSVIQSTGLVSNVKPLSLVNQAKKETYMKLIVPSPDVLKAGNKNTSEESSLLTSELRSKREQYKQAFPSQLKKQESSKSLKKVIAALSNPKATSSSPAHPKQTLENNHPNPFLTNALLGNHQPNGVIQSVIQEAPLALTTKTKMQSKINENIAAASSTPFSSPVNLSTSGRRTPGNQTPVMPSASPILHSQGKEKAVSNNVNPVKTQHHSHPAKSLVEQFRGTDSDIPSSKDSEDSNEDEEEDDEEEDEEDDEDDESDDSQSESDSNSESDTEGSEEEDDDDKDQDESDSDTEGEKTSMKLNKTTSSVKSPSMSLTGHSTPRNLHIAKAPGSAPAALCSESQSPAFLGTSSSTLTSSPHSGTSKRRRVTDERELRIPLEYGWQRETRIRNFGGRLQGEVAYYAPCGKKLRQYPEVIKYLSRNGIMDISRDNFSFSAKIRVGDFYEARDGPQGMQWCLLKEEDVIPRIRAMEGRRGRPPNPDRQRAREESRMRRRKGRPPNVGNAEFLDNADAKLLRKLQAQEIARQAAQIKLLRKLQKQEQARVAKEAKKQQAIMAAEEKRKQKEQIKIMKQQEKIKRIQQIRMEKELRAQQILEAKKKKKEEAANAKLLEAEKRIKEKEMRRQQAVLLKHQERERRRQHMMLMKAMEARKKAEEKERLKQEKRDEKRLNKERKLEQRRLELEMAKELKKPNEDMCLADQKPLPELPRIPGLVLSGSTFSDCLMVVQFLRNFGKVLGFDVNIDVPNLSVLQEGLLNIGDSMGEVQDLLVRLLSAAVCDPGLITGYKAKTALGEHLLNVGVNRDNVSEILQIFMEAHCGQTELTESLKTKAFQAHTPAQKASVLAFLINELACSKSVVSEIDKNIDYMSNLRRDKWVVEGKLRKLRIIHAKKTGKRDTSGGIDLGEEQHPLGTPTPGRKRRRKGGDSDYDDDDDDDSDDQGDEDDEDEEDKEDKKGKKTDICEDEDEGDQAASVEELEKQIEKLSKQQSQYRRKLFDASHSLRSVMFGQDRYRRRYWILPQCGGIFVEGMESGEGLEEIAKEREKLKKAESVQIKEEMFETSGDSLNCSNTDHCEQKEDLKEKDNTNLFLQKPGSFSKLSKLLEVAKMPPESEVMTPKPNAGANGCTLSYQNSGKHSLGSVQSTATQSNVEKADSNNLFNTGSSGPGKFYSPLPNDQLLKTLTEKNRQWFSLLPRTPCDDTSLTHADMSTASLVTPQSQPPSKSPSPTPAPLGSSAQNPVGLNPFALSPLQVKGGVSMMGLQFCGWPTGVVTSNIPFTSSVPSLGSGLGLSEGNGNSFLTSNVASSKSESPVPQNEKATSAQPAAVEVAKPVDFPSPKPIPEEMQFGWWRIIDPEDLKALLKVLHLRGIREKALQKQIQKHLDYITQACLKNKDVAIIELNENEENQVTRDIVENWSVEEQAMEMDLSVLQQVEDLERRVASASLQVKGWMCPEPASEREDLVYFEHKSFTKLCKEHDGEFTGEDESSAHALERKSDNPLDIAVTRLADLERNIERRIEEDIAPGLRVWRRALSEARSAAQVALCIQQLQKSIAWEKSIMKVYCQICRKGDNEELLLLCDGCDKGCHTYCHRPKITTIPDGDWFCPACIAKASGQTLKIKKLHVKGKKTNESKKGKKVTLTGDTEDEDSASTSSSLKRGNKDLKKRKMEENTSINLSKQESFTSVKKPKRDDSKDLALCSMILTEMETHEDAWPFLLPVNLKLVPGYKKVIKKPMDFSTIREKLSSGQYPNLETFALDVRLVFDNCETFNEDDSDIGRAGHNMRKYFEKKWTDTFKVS

SMILES: Cc1sc2c(c1C)C(c1ccc(Cl)cc1)=N[C@@H](CC(=O)OC(C)(C)C)c1nnc(C)n1-2
- IC50 [1, 18]: 12 nM
- IC50 [2, 19]: 60 nM
- IC50 [3, 20]: 280 nM
- ΔTm [4]: 1.1 °C

SMILES: CCCNS(=O)(=O)c1ccc2c3c(cccc13)C(=O)N2CC
- ΔTm [5]: 6.5 °C
- ΔTm [6]: 1.1 °C
- Kd [7]: 224 nM
- IC50 [1, 18]: 1320 nM
- IC50 [2, 19]: 2950 nM
- IC50 [3, 20]: 14600 nM
- ΔTm [8]: 2.4 °C
- ΔTm [9]: 4.7 °C
- ΔTm [10]: 0.6 °C
- ΔTm [4]: 1.3 °C
- ΔTm [11]: 0.8 °C
- ΔTm [12]: -0.4 °C
- ΔTm [13]: -0.5 °C
- ΔTm [14]: 0.5 °C
- ΔTm [15]: 0.3 °C
- ΔTm [16]: 9 °C

SMILES: CCN1C(=O)c2cccc3c(S(=O)(=O)NCCCCNC(=O)OC(C)(C)C)ccc1c23
- ΔTm [5]: 5.3 °C
- ΔTm [6]: 1 °C
- Kd [7]: 421 nM
- IC50 [1, 18]: 5480 nM
- IC50 [2, 19]: 43100 nM
- IC50 [3, 20]: 48100 nM
- ΔTm [8]: 3.2 °C
- ΔTm [9]: 3.2 °C
- ΔTm [10]: 0.6 °C
- ΔTm [4]: 2 °C
- ΔTm [11]: 1.4 °C
- ΔTm [12]: 0.6 °C
- ΔTm [13]: 1 °C
- ΔTm [14]: 0.4 °C
- ΔTm [15]: 0.6 °C
- ΔTm [16]: 7.1 °C

SMILES: CCN1C(=O)c2cccc3c(S(=O)(=O)Nc4ccccc4C(=O)O)ccc1c23
- ΔTm [5]: 6 °C
- ΔTm [6]: 6.4 °C
- Kd [7]: 392 nM
- IC50 ([1]; mv4-11): Not Active
- IC50 ([2]; hl-60): Not Active
- IC50 ([3]; ht-29): Not Active
- ΔTm [8]: 4.2 °C
- ΔTm [9]: 3.2 °C
- ΔTm [10]: 4.8 °C
- ΔTm [4]: 2 °C
- ΔTm [11]: -2.6 °C
- ΔTm [12]: 1.5 °C
- ΔTm [13]: 0.6 °C
- ΔTm [14]: 1 °C
- ΔTm [15]: -0.2 °C
- ΔTm [16]: 7.2 °C

SMILES: CCN1C(=O)c2cccc3c(NS(=O)(=O)c4ccc(F)cc4)ccc1c23
- IC50 [17]: 400 nM
- ΔTm [5]: 7 °C
- ΔTm [6]: 5.1 °C
- Kd [7]: 390 nM
- IC50 [1, 18]: 3090 nM
- ΔTm [8]: 5.8 °C
- ΔTm [9]: 5.1 °C
- ΔTm [10]: 2.4 °C
- ΔTm [4]: 2.9 °C
- ΔTm [11]: 4.1 °C
- ΔTm [12]: 1.6 °C
- ΔTm [13]: 3.1 °C
- ΔTm [14]: -2.4 °C
- ΔTm [15]: 1.1 °C
- ΔTm [16]: 9.5 °C
